In ChEMBL document CHEMBL1143334, “Peri-substituted hexahydro-indolones as novel, potent and selective human EP3 receptor antagonists” (Bioorg Med Chem Lett, 2009):
In brackets after ≈: the same amount, converted by molar mass. Activity calls are given as the source filed them. No cut-off for these calls is given here.

Biological target: T1, Prostaglandin E2 receptor EP3 subtype (Homo sapiens, UniProt P43115)
T1 sequence (P43115 whole entry): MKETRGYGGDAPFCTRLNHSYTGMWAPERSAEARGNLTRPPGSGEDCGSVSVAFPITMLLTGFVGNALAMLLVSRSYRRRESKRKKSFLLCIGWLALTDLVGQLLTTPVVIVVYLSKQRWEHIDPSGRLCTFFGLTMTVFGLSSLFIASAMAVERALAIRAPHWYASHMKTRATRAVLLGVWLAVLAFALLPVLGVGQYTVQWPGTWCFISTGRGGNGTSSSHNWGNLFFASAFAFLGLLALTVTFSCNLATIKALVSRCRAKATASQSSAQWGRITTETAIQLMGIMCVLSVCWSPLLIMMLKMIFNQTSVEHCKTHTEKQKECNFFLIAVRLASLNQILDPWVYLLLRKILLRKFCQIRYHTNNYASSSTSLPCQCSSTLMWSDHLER
Assay: Displacement of [3H]PGE2 from human EP3 receptor
Details: not given
Outline: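 Displacement of [3H]-PGE2 from human EP3 receptor membrane preparations was run in buffer. IC50 values come from at least three experiments each.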

SMILES | IC50
CC12CCCC(/C=C/C(=O)NS(=O)(=O)c3ccc(F)cc3)=C1N(Cc1ccc(Cl)cc1Cl)C(=O)C2 (configuration not stated) | 15.2 nM
CC12CCCC(/C=C/C(=O)NS(=O)(=O)c3cc(Cl)c(Cl)s3)=C1N(Cc1ccc3ccccc3c1)C(=O)C2 (configuration not stated) | 6.8 nM
CC12CCCC(/C=C/C(=O)NS(=O)(=O)c3cc(F)cc(F)c3)=C1N(Cc1ccc(F)c(F)c1)C(=O)C2 (configuration not stated) | 9.2 nM
COC(=O)C12CCCC(/C=C/C(=O)NS(=O)(=O)c3cc(F)c(F)cc3F)=C1N(Cc1ccc(Cl)cc1Cl)C(=O)C2 (configuration not stated) | 11.2 nM
CC12CCCC(CCC(=O)NS(=O)(=O)c3cc(F)c(F)cc3F)=C1N(Cc1ccc(F)c(F)c1)C(=O)C2 (configuration not stated) | 1.8 nM
COc1cccc(CN2C(=O)CC3(C)CCCC(/C=C/C(=O)NS(=O)(=O)c4cc(Cl)c(Cl)s4)=C23)c1 (configuration not stated) | 6.4 nM

Biological target: T2, Prostaglandin E2 receptor EP3 subtype (Homo sapiens) (UniProt P43115)
T2 sequence (whole entry): T1 sequence (P43115 whole entry)
Assay: Ratio of IC50 for human EP3 receptor in presence of 10% human serum to IC50 for human EP3 receptor in buffer
Details: not given
Outline: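 Displacement of [3H]-PGE2 from human EP3 membrane preparations was run both with 10% human serum and in buffer alone. Fold-shift is IC50 with serum divided by IC50 in buffer.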

SMILES | fold change (FC)
CC12CCCC(/C=C/C(=O)NS(=O)(=O)c3ccc(F)cc3)=C1N(Cc1ccc(Cl)cc1Cl)C(=O)C2 (configuration not stated) | 21.2
CC12CCCC(/C=C/C(=O)NS(=O)(=O)c3cc(Cl)c(Cl)s3)=C1N(Cc1ccc3ccccc3c1)C(=O)C2 (configuration not stated) | 7.4
CC12CCCC(/C=C/C(=O)NS(=O)(=O)c3cc(F)cc(F)c3)=C1N(Cc1ccc(F)c(F)c1)C(=O)C2 (configuration not stated) | 217
COC(=O)C12CCCC(/C=C/C(=O)NS(=O)(=O)c3cc(F)c(F)cc3F)=C1N(Cc1ccc(Cl)cc1Cl)C(=O)C2 (configuration not stated) | 47.1
CC12CCCC(CCC(=O)NS(=O)(=O)c3cc(F)c(F)cc3F)=C1N(Cc1ccc(F)c(F)c1)C(=O)C2 (configuration not stated) | 33.2
COc1cccc(CN2C(=O)CC3(C)CCCC(/C=C/C(=O)NS(=O)(=O)c4cc(Cl)c(Cl)s4)=C23)c1 (configuration not stated) | 4.8

Test system: not listed separately
Assay: Metabolic stability in rat liver microsomes after 30 mins
Type: ADME, Microsome
Details: read-out: Stability
Outline: (§1)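 Compound was incubated 30 min with liver microsomes from each species. Percent parent remaining was measured by LC/MS/MS.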

SMILES | remaining at 0.5 h
CC12CCCC(/C=C/C(=O)NS(=O)(=O)c3ccc(F)cc3)=C1N(Cc1ccc(Cl)cc1Cl)C(=O)C2 (configuration not stated) | 64%
CC12CCCC(/C=C/C(=O)NS(=O)(=O)c3cc(Cl)c(Cl)s3)=C1N(Cc1ccc3ccccc3c1)C(=O)C2 (configuration not stated) | 54%
COc1cccc(CN2C(=O)CC3(C)CCCC(/C=C/C(=O)NS(=O)(=O)c4cc(Cl)c(Cl)s4)=C23)c1 (configuration not stated) | 64%

Test system: not listed separately
Assay: Metabolic stability in human liver microsomes after 30 mins
Type: ADME, Microsome
Details: read-out: Stability
Outline: as §1

SMILES | remaining at 0.5 h
CC12CCCC(/C=C/C(=O)NS(=O)(=O)c3ccc(F)cc3)=C1N(Cc1ccc(Cl)cc1Cl)C(=O)C2 (configuration not stated) | 70%
CC12CCCC(/C=C/C(=O)NS(=O)(=O)c3cc(Cl)c(Cl)s3)=C1N(Cc1ccc3ccccc3c1)C(=O)C2 (configuration not stated) | 64%
COc1cccc(CN2C(=O)CC3(C)CCCC(/C=C/C(=O)NS(=O)(=O)c4cc(Cl)c(Cl)s4)=C23)c1 (configuration not stated) | 62%

Biological target: Prostaglandin E2 receptor EP4 subtype (Homo sapiens, UniProt P35408)
Assay: Binding affinity to human EP4 receptor at 20 uM by radioligand binding assay
Details: not given

Sequence of Prostaglandin E2 receptor EP4 subtype (P35408 whole entry): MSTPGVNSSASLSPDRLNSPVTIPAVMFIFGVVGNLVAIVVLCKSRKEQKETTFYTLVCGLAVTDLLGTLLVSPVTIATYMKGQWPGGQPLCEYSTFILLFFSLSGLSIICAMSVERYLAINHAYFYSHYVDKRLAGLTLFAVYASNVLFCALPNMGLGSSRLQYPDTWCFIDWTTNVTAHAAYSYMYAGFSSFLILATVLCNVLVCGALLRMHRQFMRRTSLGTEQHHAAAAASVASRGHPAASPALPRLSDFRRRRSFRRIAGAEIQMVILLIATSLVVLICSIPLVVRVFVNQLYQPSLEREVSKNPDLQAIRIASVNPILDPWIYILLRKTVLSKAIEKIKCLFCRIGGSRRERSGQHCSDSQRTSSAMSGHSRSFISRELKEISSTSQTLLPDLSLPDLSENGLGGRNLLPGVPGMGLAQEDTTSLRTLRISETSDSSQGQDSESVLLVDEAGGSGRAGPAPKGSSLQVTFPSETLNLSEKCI

SMILES | Activity
CC12CCCC(/C=C/C(=O)NS(=O)(=O)c3cc(Cl)c(Cl)s3)=C1N(Cc1ccc3ccccc3c1)C(=O)C2 (configuration not stated) | inactive
COc1cccc(CN2C(=O)CC3(C)CCCC(/C=C/C(=O)NS(=O)(=O)c4cc(Cl)c(Cl)s4)=C23)c1 (configuration not stated) | inactive

Test system: not listed separately
Assay: Aqueous solubility in 50 mM PSB buffer at pH 7.4 by HPLC analysis
Type: physicochemical
Details: not given
Outline: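 Samples were stirred overnight in 50 mM PSB buffer, pH 7.4, then filtered. Concentration was measured by HPLC against a 5-point standard curve, giving thermodynamic solubility.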

SMILES | solubility
CC1C(=O)N(Cc2ccc(F)c(F)c2)c2c(/C=C/C(=O)NS(=O)(=O)c3cc(F)c(F)cc3F)cccc21 (configuration not stated) | 1580 µg/mL (≈ 2950 µM)
Cc1cn(Cc2ccc(F)c(F)c2)c2c(/C=C/C(=O)NS(=O)(=O)c3cc(F)c(F)cc3F)cc(F)cc12 | < 40 µg/mL

Organism: Homo sapiens
Assay: Selectivity of human EP1 receptor over human EP3 receptor
Details: not given

SMILES | Selectivity ratio
CC12CCCC(/C=C/C(=O)NS(=O)(=O)c3cc(Cl)c(Cl)s3)=C1N(Cc1ccc3ccccc3c1)C(=O)C2 (configuration not stated) | > 1000
COc1cccc(CN2C(=O)CC3(C)CCCC(/C=C/C(=O)NS(=O)(=O)c4cc(Cl)c(Cl)s4)=C23)c1 (configuration not stated) | > 1000

Organism: Homo sapiens
Assay: Selectivity of human EP2 receptor over human EP3 receptor
Details: not given

SMILES | Selectivity ratio
CC12CCCC(/C=C/C(=O)NS(=O)(=O)c3cc(Cl)c(Cl)s3)=C1N(Cc1ccc3ccccc3c1)C(=O)C2 (configuration not stated) | > 1000
COc1cccc(CN2C(=O)CC3(C)CCCC(/C=C/C(=O)NS(=O)(=O)c4cc(Cl)c(Cl)s4)=C23)c1 (configuration not stated) | > 1000

Organism: Homo sapiens
Assay: Selectivity of human EP4 receptor over human EP3 receptor
Details: not given

SMILES | Selectivity ratio
CC12CCCC(/C=C/C(=O)NS(=O)(=O)c3cc(Cl)c(Cl)s3)=C1N(Cc1ccc3ccccc3c1)C(=O)C2 (configuration not stated) | > 1000
COc1cccc(CN2C(=O)CC3(C)CCCC(/C=C/C(=O)NS(=O)(=O)c4cc(Cl)c(Cl)s4)=C23)c1 (configuration not stated) | > 1000

Organism: Homo sapiens
Assay: Selectivity of human FP receptor over human EP3 receptor
Details: not given

SMILES | Selectivity ratio
CC12CCCC(/C=C/C(=O)NS(=O)(=O)c3cc(Cl)c(Cl)s3)=C1N(Cc1ccc3ccccc3c1)C(=O)C2 (configuration not stated) | > 1000
COc1cccc(CN2C(=O)CC3(C)CCCC(/C=C/C(=O)NS(=O)(=O)c4cc(Cl)c(Cl)s4)=C23)c1 (configuration not stated) | > 1000

Biological target: T3, Prostaglandin E2 receptor EP1 subtype (Homo sapiens, UniProt P34995)
T3 sequence (P34995 whole entry): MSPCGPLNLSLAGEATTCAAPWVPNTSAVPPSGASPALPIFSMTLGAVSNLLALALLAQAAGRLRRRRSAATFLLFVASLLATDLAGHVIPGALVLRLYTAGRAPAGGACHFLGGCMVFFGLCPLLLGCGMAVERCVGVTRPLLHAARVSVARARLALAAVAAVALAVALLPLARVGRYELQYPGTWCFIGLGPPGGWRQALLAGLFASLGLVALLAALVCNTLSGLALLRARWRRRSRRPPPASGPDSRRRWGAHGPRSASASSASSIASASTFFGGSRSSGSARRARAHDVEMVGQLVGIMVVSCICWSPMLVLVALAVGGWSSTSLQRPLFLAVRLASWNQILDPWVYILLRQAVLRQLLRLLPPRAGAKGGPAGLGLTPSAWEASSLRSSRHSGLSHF
Assay: Binding affinity to human EP1 receptor by radioligand binding assay
Details: not given

SMILES | IC50
CC12CCCC(/C=C/C(=O)NS(=O)(=O)c3cc(Cl)c(Cl)s3)=C1N(Cc1ccc3ccccc3c1)C(=O)C2 (configuration not stated) | 6900 nM

Biological target: T4, Prostaglandin E2 receptor EP1 subtype (Homo sapiens) (UniProt P34995)
T4 sequence (whole entry): T3 sequence (P34995 whole entry)
Assay: Binding affinity to human EP1 receptor at 20 uM by radioligand binding assay
Details: not given

SMILES | Activity
COc1cccc(CN2C(=O)CC3(C)CCCC(/C=C/C(=O)NS(=O)(=O)c4cc(Cl)c(Cl)s4)=C23)c1 (configuration not stated) | inactive

Biological target: Prostaglandin E2 receptor EP2 subtype (Homo sapiens, UniProt P43116)
Assay: Binding affinity to human EP2 receptor at 20 uM by radioligand binding assay
Details: not given

Sequence of Prostaglandin E2 receptor EP2 subtype (P43116 whole entry): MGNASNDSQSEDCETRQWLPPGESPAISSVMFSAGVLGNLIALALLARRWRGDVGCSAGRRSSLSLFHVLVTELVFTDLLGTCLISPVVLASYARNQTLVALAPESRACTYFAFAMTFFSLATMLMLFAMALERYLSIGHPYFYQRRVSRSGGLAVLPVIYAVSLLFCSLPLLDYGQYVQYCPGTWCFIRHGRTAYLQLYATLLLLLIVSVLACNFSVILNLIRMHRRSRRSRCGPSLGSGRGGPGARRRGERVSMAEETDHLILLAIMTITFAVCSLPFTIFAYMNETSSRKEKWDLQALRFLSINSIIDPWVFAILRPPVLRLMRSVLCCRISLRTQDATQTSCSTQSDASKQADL

SMILES | Activity
CC12CCCC(/C=C/C(=O)NS(=O)(=O)c3cc(Cl)c(Cl)s3)=C1N(Cc1ccc3ccccc3c1)C(=O)C2 (configuration not stated) | inactive
COc1cccc(CN2C(=O)CC3(C)CCCC(/C=C/C(=O)NS(=O)(=O)c4cc(Cl)c(Cl)s4)=C23)c1 (configuration not stated) | inactive

Biological target: Prostaglandin F2-alpha receptor (Homo sapiens, UniProt P43088)
Assay: Binding affinity to human FP receptor by radioligand binding assay
Details: not given

Sequence of Prostaglandin F2-alpha receptor (P43088 whole entry): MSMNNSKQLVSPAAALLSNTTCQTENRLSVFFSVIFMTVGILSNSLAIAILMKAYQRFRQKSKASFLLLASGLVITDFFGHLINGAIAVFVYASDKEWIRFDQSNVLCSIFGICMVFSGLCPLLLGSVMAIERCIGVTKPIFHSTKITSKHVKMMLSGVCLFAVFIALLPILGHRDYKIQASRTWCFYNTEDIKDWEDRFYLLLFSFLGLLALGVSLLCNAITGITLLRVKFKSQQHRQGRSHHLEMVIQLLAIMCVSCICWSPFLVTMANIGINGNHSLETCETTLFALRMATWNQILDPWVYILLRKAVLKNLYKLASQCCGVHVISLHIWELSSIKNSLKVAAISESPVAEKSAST

SMILES | IC50
CC12CCCC(/C=C/C(=O)NS(=O)(=O)c3cc(Cl)c(Cl)s3)=C1N(Cc1ccc3ccccc3c1)C(=O)C2 (configuration not stated) | 10200 nM
COc1cccc(CN2C(=O)CC3(C)CCCC(/C=C/C(=O)NS(=O)(=O)c4cc(Cl)c(Cl)s4)=C23)c1 (configuration not stated) | 6100 nM

Biological target: T1, Prostaglandin E2 receptor EP3 subtype
Assay: Antagonist activity at human EP3 receptor expressed in CHO-K1 cells assessed as reversal of inhibition of forskolin-induced cAMP production
Type: functional, cell-based
Details: not given
Outline: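 CHO-K1 cells stably expressing human EP3 were exposed to increasing test compound concentrations for 10 min at 37 °C, with 5 μM forskolin plus 5 nM PGE2 present. Read-out was the block of PGE2's inhibition of the forskolin-induced cAMP rise, giving IC50.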

SMILES | IC50
COc1cccc(CN2C(=O)CC3(C)CCCC(/C=C/C(=O)NS(=O)(=O)c4cc(Cl)c(Cl)s4)=C23)c1 (configuration not stated) | 5.8 nM
